Reference: ChEMBL document CHEMBL1629633, “Prevalence of sulfonamide resistance genes in bacterial isolates from manured agricultural soils and pig slurry in the United Kingdom” (2009)

Assays:
[1] = Antimicrobial activity against Acinetobacter sp. N2 isolate C439 harboring sul1 to sul3 genes assessed as antibiotic resistance breakpoint by agar dilution method; format: functional
Method in brief: (§1)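 Agar dilution on Iso-Sensitest agar for MICs and resistance breakpoints. Each isolate's inoculum (100 μl) was adjusted to OD600 0.4. Isolates came from soil cores of a field given pig slurry, or from the pig slurry itself. They were picked from nonselective or antibiotic plates incubated aerobically at 28°C, purified by restreaking, checked for sul genes by PCR and identified by 16S rRNA sequencing.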

Pseudomonas lini = assay: Antimicrobial activity against Pseudomonas lini isolate C701 harboring sul1 to sul3 genes assessed as antibiotic resistance breakpoint by agar dilution method; format: functional; method in brief: as §1
Aerococcus viridans = assay: Antimicrobial activity against Aerococcus viridans isolate PGS22 harboring sul1 to sul3 genes assessed as antibiotic resistance breakpoint by agar dilution method; format: functional; method in brief: as §1
[2] = tested on: Stenotrophomonas maltophilia; assay: Antimicrobial activity against Stenotrophomonas maltophilia isolate C422 harboring sul1 to sul3 genes assessed as antibiotic resistance breakpoint by agar dilution method; format: functional
Method in brief: (§2)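 Isolates were recovered from manured clay soil or pig slurry on Iso-Sensitest agar at 28°C. sul genes were detected by PCR, and identity was assigned by ~800 bp 16S rRNA sequencing. MICs and resistance breakpoints were found by agar dilution on Iso-Sensitest agar, with each inoculum (100 μl) adjusted to OD600 0.4.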

[3] = tested on: Lysinibacillus sphaericus; assay: Antimicrobial activity against Bacillus sphaericus isolate C237 harboring sul1 to sul3 genes assessed as antibiotic resistance breakpoint by agar dilution method; format: functional; method in brief: as §1
Acinetobacter lwoffii [4] = assay: Antimicrobial activity against Acinetobacter lwoffii isolate C2 harboring sul1 to sul3 genes assessed as antibiotic resistance breakpoint by agar dilution method; format: functional; method in brief: as §1
Providencia stuartii = assay: Antimicrobial activity against Providencia stuartii isolate C167 harboring sul1 to sul3 genes assessed as antibiotic resistance breakpoint by agar dilution method; format: functional; method in brief: as §1
Enterococcus hirae = assay: Antimicrobial activity against Enterococcus hirae isolate PGS48 harboring sul1 to sul3 genes assessed as antibiotic resistance breakpoint by agar dilution method; format: functional; method in brief: as §1
[5] = tested on: Arthrobacter arilaitensis; assay: Antimicrobial activity against Arthrobacter arilaitensis isolate C361 harboring sul1 to sul3 genes assessed as antibiotic resistance breakpoint by agar dilution method; format: functional, Glutamicibacter arilaitensis; method in brief: as §1
[6] = Antimicrobial activity against Acinetobacter sp. An9 isolate PGS49 harboring sul1 to sul3 genes assessed as antibiotic resistance breakpoint by agar dilution method; format: functional; method in brief: as §1
Acinetobacter lwoffii [7] = assay: Antimicrobial activity against Acinetobacter lwoffii isolate PGS47 harboring sul1 to sul3 genes assessed as antibiotic resistance breakpoint by agar dilution method; format: functional; method in brief: as §1
Enterococcus sulfureus = assay: Antimicrobial activity against Enterococcus sulfureus isolate PGS61 harboring sul1 to sul3 genes assessed as antibiotic resistance breakpoint by agar dilution method; format: functional; method in brief: as §1
Acinetobacter lwoffii [8] = assay: Antimicrobial activity against Acinetobacter lwoffii isolate C15 harboring sul1 to sul3 genes assessed as antibiotic resistance breakpoint by agar dilution method; format: functional; method in brief: as §1
[9] = Antimicrobial activity against Psychrobacter ikaite isolate C20 harboring sul1 to sul3 genes assessed as antibiotic resistance breakpoint by agar dilution method; format: functional; method in brief: as §1
[10] = Antimicrobial activity against Psychrobacter sp. DY9-2 isolate C711 harboring sul1 to sul3 genes assessed as antibiotic resistance breakpoint by agar dilution method; format: functional; method in brief: as §2
[11] = tested on: Psychrobacter frigidicola; assay: Antimicrobial activity against Psychrobacter frigidicola isolate C712 harboring sul1 to sul3 genes assessed as antibiotic resistance breakpoint by agar dilution method; format: functional; method in brief: as §1
[12] = Antimicrobial activity against Psychrobacter ikaite isolate C713 harboring sul1 to sul3 genes assessed as antibiotic resistance breakpoint by agar dilution method; format: functional; method in brief: as §2
[13] = tested on: Acinetobacter calcoaceticus; assay: Antimicrobial activity against Acinetobacter calcoaceticus isolate C35 harboring sul1 to sul3 genes assessed as antibiotic resistance breakpoint by agar dilution method; format: functional; method in brief: as §1
[14] = tested on: Acinetobacter calcoaceticus; assay: Antimicrobial activity against Acinetobacter calcoaceticus isolate C36 harboring sul1 to sul3 genes assessed as antibiotic resistance breakpoint by agar dilution method; format: functional; method in brief: as §1
Acinetobacter lwoffii [15] = assay: Antimicrobial activity against Acinetobacter lwoffii isolate C37 harboring sul1 to sul3 genes assessed as antibiotic resistance breakpoint by agar dilution method; format: functional; method in brief: as §1
[16] = tested on: Acinetobacter rhizosphaerae; assay: Antimicrobial activity against Acinetobacter rhizosphaerae isolate C44 harboring sul1 to sul3 genes assessed as antibiotic resistance breakpoint by agar dilution method; format: functional; method in brief: as §1
Acinetobacter lwoffii [17] = assay: Antimicrobial activity against Acinetobacter lwoffii isolate C141 harboring sul1 to sul3 genes assessed as antibiotic resistance breakpoint by agar dilution method; format: functional; method in brief: as §1
Bacillus psychrodurans = assay: Antimicrobial activity against Bacillus psychrodurans isolate C328 harboring sul1 to sul3 genes assessed as antibiotic resistance breakpoint by agar dilution method; format: functional, Psychrobacillus psychrodurans; method in brief: as §1
Shigella flexneri = assay: Antimicrobial activity against Shigella flexneri isolate C506 harboring sul1 to sul3 genes assessed as antibiotic resistance breakpoint by agar dilution method; format: functional; method in brief: as §2

Measured: Activity

CN[C@@H]1[C@H](O[C@H]2[C@H](O[C@H]3[C@H](O)[C@@H](O)[C@H](N=C(N)N)[C@@H](O)[C@@H]3N=C(N)N)O[C@@H](C)[C@]2(O)C=O)O[C@@H](CO)[C@H](O)[C@H]1O [STREPTOMYCIN]
16 µg/mL: [1] | Pseudomonas lini | Aerococcus viridans | [2] | [3] | Acinetobacter lwoffii [4] | Providencia stuartii | Enterococcus hirae | [5] | [6] | Acinetobacter lwoffii [7] | Enterococcus sulfureus | Acinetobacter lwoffii [8] | [9] | [10] | [11] | [12] | [13] | [14] | Acinetobacter lwoffii [15] | [16] | Acinetobacter lwoffii [17] | Bacillus psychrodurans | Shigella flexneri
